Experimental data reported in ChEMBL document CHEMBL1153729, “Structurally diverse limonoids from the fruits of Swietenia mahagoni” (2009).
In brackets after ≈: the same amount, converted by molar mass. Activity calls are given as the source filed them. The calls are words filed in the database; no cut-off is given here.

Assays:
Pseudomonas aeruginosa = assay: Antibacterial activity against Pseudomonas aeruginosa ATCC 14502 after 18 hrs; assay type: functional, organism-based
Outline: (§1)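 Bacterial cells suspended in Mueller-Hinton broth at a final density of […]. Incubated aerobically with compounds in DMSO at 37 °C for 18 h, alongside DMSO-only blank cultures and an ofloxacin positive control. MIC taken as the lowest concentration giving complete inhibition of visible growth.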

Saccharomyces = assay: Antifungal activity against Saccharomyces sake ATCC 26421 after 48 hrs; assay type: functional, organism-based
Outline: (§2)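 Fungi grown in Sabouraud dextrose broth with compounds for 48 h at 37 °C. Blank cultures received a limited amount of DMSO. Amphotericin B, dissolved in DMSO, served as the positive control.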

Bacillus subtilis = assay: Antibacterial activity against Bacillus subtilis ATCC 6633 after 18 hrs; assay type: functional, organism-based; outline: as §1
Escherichia coli = assay: Antibacterial activity against Escherichia coli ATCC 25922 after 18 hrs; assay type: functional, organism-based; outline: as §1
[1] = tested on: Staphylococcus epidermidis; assay: Antibacterial activity against Staphylococcus epidermidis ATCC 12228 after 18 hrs; assay type: functional, organism-based; outline: as §1
Trichophyton rubrum = assay: Antifungal activity against Trichophyton rubrum ATCC 10218 after 48 hrs; assay type: functional, organism-based; outline: as §2
Kocuria rhizophila = assay: Antibacterial activity against Micrococcus luteus ATCC 9341 after 18 hrs; assay type: functional; details: for Activity: DC2201; for MIC: DC2201, 18 h; outline: as §1
Candida albicans = assay: Antifungal activity against Candida albicans ATCC 1600 after 48 hrs; assay type: functional, organism-based; outline: as §2
Staphylococcus aureus = assay: Antibacterial activity against Staphylococcus aureus ATCC 25923 after 18 hrs; assay type: functional, organism-based; outline: as §1
Shigella flexneri = assay: Antibacterial activity against Shigella flexneri ATCC 12022 after 18 hrs; assay type: functional, organism-based; outline: as §1
Nannizzia gypsea = assay: Antifungal activity against Microsporum gypseum ATCC 14683 after 48 hrs; assay type: functional, organism-based; outline: as §2

Question: COC(=O)C[C@H]1C(C)(C)C(=O)[C@@H]2CC3=C4CC(=O)O[C@@H](c5ccoc5)[C@]4(C)CC[C@@H]3[C@@]1(C)C2=O was tested. Which Activity (Pseudomonas aeruginosa) did it give?
Answer: inactive

Question: What about the Activity (Saccharomyces) of the same molecule?
Answer: inactive

Question: What about the Activity (Bacillus subtilis) of the same molecule?
Answer: inactive

Question: What about the Activity (Escherichia coli) of the same molecule?
Answer: inactive

Question: What about the Activity [1] of the same molecule?
Answer: inactive

Question: What about the Activity (Trichophyton rubrum) of the same molecule?
Answer: inactive

Question: What about the Activity (Kocuria rhizophila) of the same molecule?
Answer: inactive

Question: And the Activity (Candida albicans)?
Answer: inactive

Question: What about the Activity (Staphylococcus aureus) of the same molecule?
Answer: inactive

Question: And the Activity (Shigella flexneri)?
Answer: inactive

Question: What about the Activity (Nannizzia gypsea) of the same molecule?
Answer: inactive

Question: COC(=O)C[C@H]1C(C)(C)[C@@H](OC(C)=O)[C@@H]2CC3=C4CC(=O)O[C@@H](c5ccoc5)[C@]4(C)CC[C@@H]3[C@@]1(C)C2=O was tested. Which Activity (Pseudomonas aeruginosa) did it give?
Answer: inactive

Question: And the Activity (Saccharomyces)?
Answer: inactive

Question: And the Activity (Bacillus subtilis)?
Answer: inactive

Question: What about the Activity (Escherichia coli) of the same molecule?
Answer: inactive

Question: And the Activity [1]?
Answer: inactive

Question: And the Activity (Trichophyton rubrum)?
Answer: inactive

Question: What about the Activity (Kocuria rhizophila) of the same molecule?
Answer: inactive

Question: And the Activity (Candida albicans)?
Answer: inactive

Question: And the Activity (Staphylococcus aureus)?
Answer: inactive

Question: What about the Activity (Shigella flexneri) of the same molecule?
Answer: inactive

Question: And the Activity (Nannizzia gypsea)?
Answer: inactive

Question: What does the source list for COC(=O)C[C@H]1C(C)(C)[C@H](OC(C)=O)[C@]2(O)CC3=C4[C@@H](O)C(=O)O[C@@H](c5ccoc5)[C@]4(C)CC[C@@H]3[C@@]1(C)C2=O?
Answer: Activity (Pseudomonas aeruginosa): inactive; Activity (Saccharomyces): inactive; Activity (Bacillus subtilis): inactive; Activity (Escherichia coli): inactive; Activity [1]: inactive; Activity (Trichophyton rubrum): inactive; Activity (Kocuria rhizophila): inactive; Activity (Candida albicans): inactive; Activity (Staphylococcus aureus): inactive; Activity (Shigella flexneri): inactive; Activity (Nannizzia gypsea): inactive

Question: Which Activity (Pseudomonas aeruginosa) does the source give for C=C1[C@@H]2CC[C@@]3(C)[C@H](c4ccoc4)OC(=O)C[C@]13O[C@H]1CC(=O)C(C)(C)[C@H](C(O)C(=O)OC)[C@]12C (stereo not given in full) here?
Answer: inactive

Question: And the Activity (Saccharomyces)?
Answer: inactive

Question: And the Activity (Bacillus subtilis)?
Answer: inactive

Question: What about the Activity (Escherichia coli) of the same molecule?
Answer: inactive

Question: And the Activity [1]?
Answer: inactive

Question: And the Activity (Trichophyton rubrum)?
Answer: inactive

Question: And the Activity (Kocuria rhizophila)?
Answer: inactive

Question: What about the Activity (Candida albicans) of the same molecule?
Answer: inactive

Question: And the Activity (Staphylococcus aureus)?
Answer: inactive

Question: And the Activity (Shigella flexneri)?
Answer: inactive

Question: What about the Activity (Nannizzia gypsea) of the same molecule?
Answer: inactive

Question: How did the MIC (Kocuria rhizophila) turn out when CC1COc2c(N3CCN(C)CC3)c(F)cc3c(=O)c(C(=O)O)cn1c23 (stereo not given) [OFLOXACIN] was run?
Answer: 1.56 µg/mL (≈ 4.32 µM)

Question: Which results are given for CC1(C)C(=O)C=C[C@]2(C)[C@H]3CC[C@@]4(C)[C@H](c5ccoc5)OC(=O)[C@H]5O[C@]54[C@]3(C)C(=O)C[C@@H]12?
Answer: Activity (Pseudomonas aeruginosa): inactive; Activity (Saccharomyces): inactive; Activity (Bacillus subtilis): inactive; Activity (Escherichia coli): inactive; Activity [1]: inactive; Activity (Trichophyton rubrum): inactive; Activity (Kocuria rhizophila): inactive; Activity (Candida albicans): inactive; Activity (Staphylococcus aureus): inactive; Activity (Shigella flexneri): inactive; Activity (Nannizzia gypsea): inactive

Question: How did the Activity (Pseudomonas aeruginosa) turn out when C/C=C(\C)C(=O)O[C@H]1C(C)(C)[C@H](CC(=O)OC)[C@]2(C)C(=O)[C@@]1(O)CC1=C3[C@@H](O)C(=O)O[C@@H](c4ccoc4)[C@]3(C)CC[C@@H]12 was run?
Answer: inactive

Question: And the Activity (Saccharomyces)?
Answer: inactive

Question: What about the Activity (Bacillus subtilis) of the same molecule?
Answer: inactive

Question: What about the Activity (Escherichia coli) of the same molecule?
Answer: inactive

Question: What about the Activity [1] of the same molecule?
Answer: inactive

Question: What about the Activity (Trichophyton rubrum) of the same molecule?
Answer: inactive

Question: And the Activity (Kocuria rhizophila)?
Answer: inactive

Question: And the Activity (Candida albicans)?
Answer: inactive

Question: And the Activity (Staphylococcus aureus)?
Answer: inactive

Question: What about the Activity (Shigella flexneri) of the same molecule?
Answer: inactive

Question: And the Activity (Nannizzia gypsea)?
Answer: inactive

Question: For C=C1[C@@H]2CC[C@@]3(C)[C@H](c4ccoc4)OC(=O)C[C@]13O[C@H]1CC(=O)C(C)(C)[C@H](CC(=O)OC)[C@]12C, which Activity (Pseudomonas aeruginosa) is on record?
Answer: inactive

Question: What about the Activity (Saccharomyces) of the same molecule?
Answer: inactive

Question: And the Activity (Bacillus subtilis)?
Answer: inactive

Question: And the Activity (Escherichia coli)?
Answer: inactive

Question: What about the Activity [1] of the same molecule?
Answer: inactive

Question: And the Activity (Trichophyton rubrum)?
Answer: inactive

Question: What about the Activity (Kocuria rhizophila) of the same molecule?
Answer: inactive

Question: And the Activity (Candida albicans)?
Answer: inactive

Question: And the Activity (Staphylococcus aureus)?
Answer: inactive

Question: And the Activity (Shigella flexneri)?
Answer: inactive

Question: And the Activity (Nannizzia gypsea)?
Answer: inactive

Question: With COC(=O)C[C@H]1C(C)(C)[C@H](OC(C)=O)[C@@H]2C=C3[C@H]([C@H](OC(C)=O)C[C@]4(C)[C@H]3CC(=O)O[C@H]4c3ccoc3)[C@@]1(C)C2=O as the molecule, how does the Activity (Pseudomonas aeruginosa) read?
Answer: inactive

Question: And the Activity (Saccharomyces)?
Answer: inactive

Question: And the Activity (Bacillus subtilis)?
Answer: inactive

Question: And the Activity (Escherichia coli)?
Answer: inactive

Question: What about the Activity [1] of the same molecule?
Answer: inactive

Question: What about the Activity (Trichophyton rubrum) of the same molecule?
Answer: inactive

Question: What about the Activity (Kocuria rhizophila) of the same molecule?
Answer: inactive

Question: And the Activity (Candida albicans)?
Answer: inactive

Question: What about the Activity (Staphylococcus aureus) of the same molecule?
Answer: inactive

Question: And the Activity (Shigella flexneri)?
Answer: inactive

Question: What about the Activity (Nannizzia gypsea) of the same molecule?
Answer: inactive

Question: Which Activity (Pseudomonas aeruginosa) does the source give for CC(=O)O[C@H]1C[C@@H](OC(C)=O)C(C)(C)[C@@H]2C[C@@H](O)[C@]3(C)[C@H](CC[C@@]4(C)[C@H](c5ccoc5)OC(=O)[C@H]5O[C@@]534)[C@@]12C here?
Answer: inactive

Question: What about the Activity (Saccharomyces) of the same molecule?
Answer: inactive

Question: What about the Activity (Bacillus subtilis) of the same molecule?
Answer: inactive

Question: What about the Activity (Escherichia coli) of the same molecule?
Answer: inactive

Question: And the Activity [1]?
Answer: inactive

Question: What about the Activity (Trichophyton rubrum) of the same molecule?
Answer: inactive

Question: And the Activity (Kocuria rhizophila)?
Answer: inactive

Question: And the Activity (Candida albicans)?
Answer: inactive

Question: What about the Activity (Staphylococcus aureus) of the same molecule?
Answer: inactive

Question: What about the Activity (Shigella flexneri) of the same molecule?
Answer: inactive

Question: And the Activity (Nannizzia gypsea)?
Answer: inactive

Question: How did the Activity (Pseudomonas aeruginosa) turn out when COC(=O)C[C@H]1C(C)(C)[C@H](OC(=O)C(C)C)[C@@H]2C=C3[C@H]([C@H](OC(C)=O)C[C@]4(C)[C@H]3CC(=O)O[C@H]4c3ccoc3)[C@@]1(C)C2=O was run?
Answer: inactive

Question: What about the Activity (Saccharomyces) of the same molecule?
Answer: inactive

Question: And the Activity (Bacillus subtilis)?
Answer: inactive

Question: What about the Activity (Escherichia coli) of the same molecule?
Answer: inactive

Question: What about the Activity [1] of the same molecule?
Answer: inactive

Question: And the Activity (Trichophyton rubrum)?
Answer: inactive

Question: What about the Activity (Kocuria rhizophila) of the same molecule?
Answer: inactive

Question: And the Activity (Candida albicans)?
Answer: inactive

Question: And the Activity (Staphylococcus aureus)?
Answer: inactive

Question: And the Activity (Shigella flexneri)?
Answer: inactive

Question: And the Activity (Nannizzia gypsea)?
Answer: inactive

Question: Which results are given for CC(=O)O[C@@H]1C[C@H](O)[C@]2(C)[C@H]3CC[C@@]4(C)[C@H](c5ccoc5)OC(=O)[C@H]5O[C@]54[C@]3(C)[C@H](OC(C)=O)C[C@H]2C1(C)C?
Answer: Activity (Pseudomonas aeruginosa): inactive; Activity (Saccharomyces): inactive; Activity (Bacillus subtilis): inactive; Activity (Escherichia coli): inactive; Activity [1]: inactive; Activity (Trichophyton rubrum): inactive; Activity (Kocuria rhizophila): inactive; Activity (Candida albicans): inactive; Activity (Staphylococcus aureus): inactive; Activity (Shigella flexneri): inactive; Activity (Nannizzia gypsea): inactive

Question: For COC(=O)C[C@H]1C(C)(C)[C@H](OC(=O)C(C)C)[C@]2(O)CC3=C4CC(=O)O[C@@H](c5ccoc5)[C@]4(C)CC[C@@H]3[C@@]1(C)C2=O, which Activity (Pseudomonas aeruginosa) is on record?
Answer: inactive

Question: What about the Activity (Saccharomyces) of the same molecule?
Answer: inactive

Question: What about the Activity (Bacillus subtilis) of the same molecule?
Answer: inactive

Question: What about the Activity (Escherichia coli) of the same molecule?
Answer: inactive

Question: What about the Activity [1] of the same molecule?
Answer: inactive

Question: And the Activity (Trichophyton rubrum)?
Answer: inactive

Question: And the MIC (Kocuria rhizophila)?
Answer: 50 µg/mL (≈ 89.8 µM)

Question: And the Activity (Candida albicans)?
Answer: inactive

Question: What about the Activity (Staphylococcus aureus) of the same molecule?
Answer: inactive

Question: What about the Activity (Shigella flexneri) of the same molecule?
Answer: inactive

Question: What about the Activity (Nannizzia gypsea) of the same molecule?
Answer: inactive

Question: CC(=O)O[C@H]1C[C@@H](O)C(C)(C)[C@@H]2C[C@@H](O)[C@]3(C)[C@H](CC[C@@]4(C)[C@H](c5ccoc5)OC(=O)[C@H]5O[C@@]534)[C@@]12C was tested. Which Activity (Pseudomonas aeruginosa) did it give?
Answer: inactive

Question: What about the Activity (Saccharomyces) of the same molecule?
Answer: inactive

Question: And the Activity (Bacillus subtilis)?
Answer: inactive

Question: And the Activity (Escherichia coli)?
Answer: inactive

Question: And the Activity [1]?
Answer: inactive

Question: And the Activity (Trichophyton rubrum)?
Answer: inactive

Question: What about the Activity (Kocuria rhizophila) of the same molecule?
Answer: inactive

Question: And the Activity (Candida albicans)?
Answer: inactive

Question: And the Activity (Staphylococcus aureus)?
Answer: inactive

Question: What about the Activity (Shigella flexneri) of the same molecule?
Answer: inactive

Question: What about the Activity (Nannizzia gypsea) of the same molecule?
Answer: inactive

Question: With C=C1C2=CC(=O)O[C@@H](c3ccoc3)[C@]2(C)CC[C@@H]1[C@@]1(C)[C@@H](O)CC(=O)C(C)(C)[C@@H]1CC(=O)OC as the molecule, how does the Activity (Pseudomonas aeruginosa) read?
Answer: inactive

Question: What about the Activity (Saccharomyces) of the same molecule?
Answer: inactive

Question: What about the Activity (Bacillus subtilis) of the same molecule?
Answer: inactive

Question: What about the Activity (Escherichia coli) of the same molecule?
Answer: inactive

Question: What about the Activity [1] of the same molecule?
Answer: inactive

Question: And the Activity (Trichophyton rubrum)?
Answer: inactive

Question: What about the Activity (Kocuria rhizophila) of the same molecule?
Answer: inactive

Question: And the Activity (Candida albicans)?
Answer: inactive

Question: What about the Activity (Staphylococcus aureus) of the same molecule?
Answer: inactive

Question: What about the Activity (Shigella flexneri) of the same molecule?
Answer: inactive

Question: What about the Activity (Nannizzia gypsea) of the same molecule?
Answer: inactive
